From ChEMBL document CHEMBL3797028, “Novel S1P1 receptor agonists - Part 4: Alkylaminomethyl substituted aryl head groups” (Eur J Med Chem, 2016)

Legend:
[1] = Plasma concentration in Wistar rat at 3 mg/kg administered as single dose through oral gavage after 6 hrs by LC-MS/MS analysis; assay type: ADME, organism-based
Method in brief: (§1)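 Single oral gavage dose to male Wistar rats in DMSO/7.5% succinylated gelatine (final 5% DMSO). Blood was drawn into EDTA at the lymphocyte-count timepoints. Plasma was prepared at 3000 g for 10 min at 4 °C and analysed by LC-MS/MS after protein precipitation.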

[2] = Total brain concentration in Wistar rat at 10 mg/kg administered as single dose through oral gavage after 2 hrs by LC-MS/MS analysis; assay type: ADME, organism-based; details: read-out: Drug uptake
Method in brief: (§2)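 Male Wistar rats (n = 2 per timepoint) were dosed orally at 10 mg/kg. At 2, 6 and 24 h they were anaesthetised with 5% isoflurane and sacrificed, and blood was taken for plasma. The brain was perfused via the carotid with 10 mL 0.9% NaCl, removed, and homogenised in an equal volume of ice-cold 0.1 M Na-phosphate pH 7.4. Samples were assayed by LC-MS/MS against blank-brain calibration. Brain/plasma ratio was calculated from these values, reported as the mean of 2.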

[3] = Total brain concentration in Wistar rat at 10 mg/kg administered as single dose through oral gavage after 6 hrs by LC-MS/MS analysis; assay type: ADME, organism-based; details: read-out: Drug uptake; method in brief: as §2
[4] = Total brain concentration in Wistar rat at 10 mg/kg administered as single dose through oral gavage after 24 hrs by LC-MS/MS analysis; assay type: ADME, organism-based; details: read-out: Drug uptake; method in brief: as §2
[5] = Total plasma concentration in Wistar rat at 10 mg/kg administered as single dose through oral gavage after 2 hrs by LC-MS/MS analysis; assay type: ADME, organism-based; method in brief: as §2
[6] = Total plasma concentration in Wistar rat at 10 mg/kg administered as single dose through oral gavage after 6 hrs by LC-MS/MS analysis; assay type: ADME, organism-based; method in brief: as §2
[7] = Total plasma concentration in Wistar rat at 10 mg/kg administered as single dose through oral gavage after 24 hrs by LC-MS/MS analysis; assay type: ADME, organism-based; method in brief: as §2
[8] = Ratio of total drug level in brain to plasma in Wistar rat at 10 mg/kg administered as single dose through oral gavage after 2 hrs; assay type: ADME, organism-based; details: read-out: BPR; method in brief: as §2
[9] = Ratio of total drug level in brain to plasma in Wistar rat at 10 mg/kg administered as single dose through oral gavage after 6 hrs; assay type: ADME, organism-based; details: read-out: BPR; method in brief: as §2
[10] = Ratio of total drug level in brain to plasma in Wistar rat at 10 mg/kg administered as single dose through oral gavage after 24 hrs; assay type: ADME, organism-based; details: read-out: BPR; method in brief: as §2
[11] = test system: Rattus norvegicus; experiment: Change in circulating lymphocyte count in Wistar rat at 10 mg/kg administered as single dose through oral gavage after 6 hrs relative to control; assay type: functional
Method in brief: (§3)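 Male Wistar rats (RccHan:WIST; n = 6) were given a single oral gavage dose of compound in DMSO plus 7.5% succinylated gelatine (final 5% DMSO). Blood lymphocytes were counted just before dosing and at later timepoints. Percent change was calculated per animal relative to the pre-dose value and compared with a vehicle-treated group, reported as the mean. A ±15% change was treated as baseline, and a reduction of about 60% or more as maximal.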

[12] = test system: Rattus norvegicus; experiment: Change in circulating lymphocyte count in Wistar rat at 10 mg/kg administered as single dose through oral gavage after 3 hrs relative to control; assay type: functional; method in brief: as §3
[13] = Fraction unbound in Wistar rat liver microsomes incubated for 6 hrs by LC-MS/MS based equilibrium dialysis method; assay type: ADME
Method in brief: (§4)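 Rapid equilibrium dialysis was run on a shaker for 6 h at 37 °C. The donor side held rat plasma (pH 7.2–7.6) or 1 mg/mL rat liver microsomes in phosphate buffer pH 7.4. The receiver side held phosphate buffer pH 7.4. Both sides were measured by LC-MS/MS to give free fraction and recovery.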

[14] = Fraction unbound in Wistar rat plasma incubated for 6 hrs by LC-MS/MS based equilibrium dialysis method; assay type: ADME, cell-free; method in brief: as §4
[15] = test system: Liver microsome; experiment: Unbound fraction corrected apparent intrinsic clearance in Wistar rat liver microsomes at 1 uM after 2.5 to 15 mins by LC-MS/MS analysis in presence of NADPH; assay type: ADME
Method in brief: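 Apparent CLint was measured by microsomal substrate depletion: 1 uM start, 0.5 mg/mL rat liver microsomes, pH 7.4, 37 °C, NADPH-regenerating system, sampling 0–15 min, LC-MS/MS. It was then divided by the unbound microsomal fraction, which was determined by rapid equilibrium dialysis of 1 mg/mL microsomes for 6 h at 37 °C.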

[16] = test system: Rattus norvegicus; experiment: Change in circulating lymphocyte count in Wistar rat at 10 mg/kg administered as single dose through oral gavage after 96 hrs relative to control; assay type: functional; method in brief: as §3
[17] = Plasma concentration in Wistar rat at 10 mg/kg administered as single dose through oral gavage after 24 hrs by LC-MS/MS analysis; assay type: ADME, organism-based; method in brief: as §1
[18] = target: Sphingosine 1-phosphate receptor 2 (Homo sapiens, UniProt O95136); experiment: Agonist activity at S1PR2 (unknown origin)
[19] = test system: Rattus norvegicus; experiment: Change in circulating lymphocyte count in Wistar rat at 1 mg/kg administered as single dose through oral gavage after 3 hrs relative to control; assay type: functional; method in brief: as §3
[20] = test system: Rattus norvegicus; experiment: Change in circulating lymphocyte count in Wistar rat at 1 mg/kg administered as single dose through oral gavage after 6 hrs relative to control; assay type: functional; method in brief: as §3
[21] = test system: Rattus norvegicus; experiment: Change in circulating lymphocyte count in Wistar rat at 1 mg/kg administered as single dose through oral gavage after 24 hrs relative to control; assay type: functional; method in brief: as §3
[22] = test system: Rattus norvegicus; experiment: Change in circulating lymphocyte count in Wistar rat at 3 mg/kg administered as single dose through oral gavage after 24 hrs relative to control; assay type: functional; method in brief: as §3
[23] = Plasma concentration in Wistar rat at 1 mg/kg administered as single dose through oral gavage after 6 hrs by LC-MS/MS analysis; assay type: ADME, organism-based; method in brief: as §1
[24] = species on record: Rattus norvegicus; experiment: Intrinsic clearance in rat liver microsomes scaled to body weight; details: in vitro

Chain of Sphingosine 1-phosphate receptor 2 (O95136 whole entry): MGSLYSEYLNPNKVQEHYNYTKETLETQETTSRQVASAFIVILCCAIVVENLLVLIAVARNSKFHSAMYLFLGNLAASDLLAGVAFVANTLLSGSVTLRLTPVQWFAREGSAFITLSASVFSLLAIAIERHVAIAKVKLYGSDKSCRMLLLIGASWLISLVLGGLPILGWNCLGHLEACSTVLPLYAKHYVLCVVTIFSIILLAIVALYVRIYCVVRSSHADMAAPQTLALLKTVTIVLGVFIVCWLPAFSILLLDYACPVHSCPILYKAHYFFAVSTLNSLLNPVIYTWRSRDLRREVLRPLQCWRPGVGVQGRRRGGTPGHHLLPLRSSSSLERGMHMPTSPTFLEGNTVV

## CCc1cc(-c2noc(-c3cc(C)c(CN(C)CC(C)C)s3)n2)cc(C)c1OC[C@@H](O)CNC(=O)CO
[1]
  concentration at 6 h: 170 ng/mL
[2]
  concentration at 2 h: 522 ng/g
[3]
  concentration at 6 h: 1030 ng/g
[4]
  concentration at 24 h: 776 ng/g
[5]
  concentration at 2 h: 783 ng/mL
[6]
  concentration at 6 h: 622 ng/mL
[7]
  concentration at 24 h: 66.5 ng/mL
[8]
  Kp at 2 h: 0.64
[9]
  Kp at 6 h: 1.69
[10]
  Kp at 24 h: 11.5
[11]
  Activity: -77%
[12]
  Activity: -69%
[13]
  fraction unbound at 6 h: 0.002
[14]
  fraction unbound at 6 h: < 0.001
[15]
  CL free: 14000 µL/min/mg
[16]
  Activity: 4%
[17]
  concentration at 24 h: 92 ng/mL
[18]
  EC50: > 1000 nM
[19]
  Activity: -33%
[20]
  Activity: -46%
[21]
  Activity: 4%
[22]
  Activity: -25%
[23]
  concentration at 6 h: 49 ng/mL
[24]
  CL: 1512 L/h/kg
